Hits are enriched below; roughly 4.1% of the tested compounds scored in any of these assays.
MC4R antagonist – blocks human MC4R cAMP signaling | P32245 | MC4R-expressing cells, MTII-stimulated cAMP, LANCE TR-FRET | inhibition, % at 6.5 µM | hit rate 0.48% among 360,000;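 active means inhibition above its plate's cutoff, the mean of tested wells on that plate plus 3 SD, cut at about 29% in these data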
Target sequence (P32245 whole entry, looked up): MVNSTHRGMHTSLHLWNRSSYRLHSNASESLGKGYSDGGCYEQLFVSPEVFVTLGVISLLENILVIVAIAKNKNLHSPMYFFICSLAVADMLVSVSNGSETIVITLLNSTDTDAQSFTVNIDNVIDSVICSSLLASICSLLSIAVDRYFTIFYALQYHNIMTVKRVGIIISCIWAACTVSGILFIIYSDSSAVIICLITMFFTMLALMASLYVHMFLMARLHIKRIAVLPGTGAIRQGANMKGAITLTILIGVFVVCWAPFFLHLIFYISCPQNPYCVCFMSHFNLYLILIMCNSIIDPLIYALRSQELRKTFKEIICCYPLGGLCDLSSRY
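System: U2OS-MC4R stable cell line; Technique: Eu-cAMP/anti-cAMP TR-FRET, emission 671 nm; Repeats: single well per compound; Also added: Melanotan II; Dosing: one concentration, 6.5 µM nominal; Schedule: 30-min compound, 1-h challenge, 1-h detection, room temperature.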
MC4R barr agon – human MC4R agonism via beta-arrestin | activation, % at 8.9 µM | U2OS MC4R beta-arrestin complementation, luminescence; percent of melanotan II response, DMSO zero | P32245 | hit rate 0.98% among 360,000;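 active means activation above a per-plate cutoff, the mean activation of sample wells on that plate plus 3 SD, cut at about 8% in these data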
MPTP inh – blocks calcium-induced mitochondrial swelling | isolated mouse mitochondria, Ca2+ swelling absorbance, 30 min | inhibition, % at 10 µM | hit rate 1.4% among 360,000;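 active means inhibition of 50% or more, scaled per plate between neutral and stimulator controls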
ATG4B inh – ATG4B (human) cysteine protease inhibition. inhibition, % at 8.33 µM. hit rate 0.51% among 340,000. ATG4B cleavage of LC3-PLA2, NBD-HPC fluorescence, 1 h. Q9Y4P1; in the data active means inhibition above about 40%
SMARCA2 activ – activators of SMARCA2 function; AID 652017; activation, % at 9.1 µM; MG213 cells, MMTV-luciferase reporter, dexamethasone, overnight; hit rate 1% among 370,000; in the data active means activation above about 7.8%
MPTP counter – Rhodamine 123 counter-screen of mitochondrial pore hits | shares compounds with MPTP inh | isolated mitochondria, membrane potential, Rhodamine 123 fluorescence | inhibition, % at 10 µM | hit rate 78% among 5,000 | AID 624504; in the data active means inhibition above about 22%
MPTP swell DR – dose response confirmation of mitochondrial permeability transition pore inhibitors; IC50, µM; AID 651561; shares compounds with MPTP inh; isolated mitochondria swelling, absorbance; hit rate 58% among 780; in the data active means IC50 below about 20 µM
MPTP counter DR – active in counter-screen for permeability transition pore inhibitors. shares compounds with MPTP inh. isolated mitochondria counterscreen, fluorescence read-out. IC50, µM. hit rate 49% among 780; in the data active means IC50 below about 80 µM
A number is an active result; n = inactive; x = not tested or not shown.

SMILES | MC4R antagonist | MC4R barr agon | MPTP inh | ATG4B inh | SMARCA2 activ | MPTP counter | others
O=C(COC(=O)Cc1c(Cl)cccc1Cl)Nc1ccc(OC(F)(F)F)cc1 | n | n | 65.5 | n | n | 73.1
Fc1ccc(Nc2c3c(nc4ccccc24)CCC3)cc1 | n | n | 70.2 | n | n | 83.6
O=C(COC(=O)CNS(=O)(=O)c1ccc2ccccc2c1)Nc1ccc2c(c1)OCO2 | n | n | n | n | n | x
O=C(COC(=O)C1CCC1)Nc1cccc(S(=O)(=O)N2CCOCC2)c1 | n | n | n | n | n | x
CN(C)S(=O)(=O)c1cccc(NC(=S)NNC(=O)c2cc3ccccc3cc2O)c1 | n | n | 51.7 | n | n | 48.0
CC(=O)Oc1c(I)cc(I)cc1C(=O)Nc1ccc(Cl)cc1 | n | n | 70 | n | n | 69
O=C(COc1ccc(C(=O)c2ccccc2)cc1)NC1CCCCCC1 | n | n | 53 | n | n | 31
O=C(COc1ccc(C(=O)c2ccccc2)cc1)Nc1cccnc1 | n | n | 81 | n | n | 82
Nc1ccc(N2CCN(c3cccc(Cl)c3)CC2)cc1 | n | n | n | n | n | x
CCN(CC)S(=O)(=O)c1ccc(Cl)c(C(=O)Nc2nncs2)c1 | n | n | n | n | n | x
C[C@H](O)[C@@H]1CN2CCc3c([nH]c4cccc(-c5ccccc5)c34)[C@@H]2C[C@@H]1N(C)C(=O)Nc1ccccc1 | x | x | x | x | n | x
Cc1ccc(CN2CCN(CC(=O)NCCCN3CCN(c4ccc(F)cc4)CC3)C2=O)cc1 | n | n | 56 | n | n | n | MPTP swell DR=14;MPTP counter DR=18
Cc1ccc(/C=C2/Sc3ccc(C(=O)N4CCN(C)CC4)cc3NC2=O)cc1 | n | n | n | n | n | x
CN(C)c1cccc2c(S(=O)(=O)NCC3CCN(C(=O)C(=O)c4cccs4)CC3)cccc12 | x | x | x | x | n | x
COCCn1c(C)cc(C(=O)CSc2nc(C)cc(C)c2C#N)c1C | n | n | 65.9 | n | n | n | MPTP swell DR=n;MPTP counter DR=58
N#C/C(=C\c1ccc(-c2ccc([N+](=O)[O-])cc2)o1)C(=O)Nc1nc(-c2cccs2)cs1 | n | n | n | n | n | x
O=C(Nc1cccc(Cl)c1)Nc1ccc(Br)cc1F | n | n | 75 | n | n | 82
COC(=O)c1cccc(-c2ccc(C(c3c(C)[nH][nH]c3=O)c3c(C)[nH][nH]c3=O)o2)c1 | n | n | n | n | n | x
CCCC(=O)Nc1nc(-c2ccc(Cl)s2)cs1 | n | n | n | n | n | x
COC(=O)[C@]12C[C@H](CC(=O)NCCc3ccccc3OC)C(=O)N(Cc3ccco3)C1=C[C@H](C1CCCC1)O[C@@H]2C | x | x | x | x | n | x
O=Cc1ccc(OCC(=O)NCC2CCCO2)cc1 (centres undefined) | n | n | 64 | n | n | n | MPTP swell DR=n;MPTP counter DR=n
CN1c2ccccc2C(O)=C(C(=S)Nc2ccc(F)c(Cl)c2)S1(=O)=O | n | n | 88.6 | n | n | 72.4
O=c1[nH]nc(Cc2ccc(-c3ccc(Cl)cc3)o2)c2ccccc12 | n | n | 64 | n | n | n | MPTP swell DR=n;MPTP counter DR=10
Cc1ccccc1C(=O)N[C@H](C(=O)N1CCC[C@H]1C(=O)NC1CCCC1)C1CCCCC1 | x | x | x | x | n | x
Oc1ccc(Oc2ccc(Oc3ccc(O)cc3)cc2)cc1 | n | n | 62.4 | n | n | 80.4
SMILES | MC4R antagonist | MC4R barr agon | MPTP inh | ATG4B inh | SMARCA2 activ | MPTP counter | others
O=C(NCCN1CCN(c2ccc([N+](=O)[O-])cc2)CC1)NCc1ccccc1 | n | n | 65 | n | n | 76
Cc1cc(C(=O)COC(=O)c2ccc(O)cc2O)c(C)n1-c1ccccc1 | n | n | n | n | n | x
Cc1ccc(C(=O)Nc2ccc([N+](=O)[O-])cn2)o1 | n | n | n | n | n | x
C[C@@H]1CCN(C2CC2)S(=O)(=O)c2c(cccc2N2CC[C@H](N(C)C)C2)O1 | x | x | x | x | n | x
Cc1sc(NC(=O)CSc2nnc(COc3ccccc3)n2C)c(C#N)c1C | n | n | n | n | n | x
Cc1nc(N2CCC(C)CC2)c2c(C)c(C(=O)Nc3cccc(C(F)(F)F)c3)sc2n1 | n | n | 84 | n | n | n | MPTP swell DR=n;MPTP counter DR=7.7
COCCNC(=S)N1CCC(c2nc(-c3ccc(N(C)C)cc3)no2)CC1 | n | n | n | n | n | x
CC(C)(C)NC(=O)Nc1ccc(Br)cc1 | n | n | 58 | n | n | 77
COc1ccc(NS(=O)(=O)c2ccc3[nH]c(=O)[nH]c3c2)cc1 | n | n | n | n | n | x
COc1cc(/C=C2\SC(=O)N(CCN)C2=O)ccc1OS(=O)(=O)c1cc(C)ccc1C | n | n | 82 | n | n | n | MPTP swell DR=7.5;MPTP counter DR=29
O=C(O)c1n[nH]c2c1CC(C1CCCCC1)CC2 (centres undefined) | n | n | n | n | n | x
O=C(NC(Nc1nc2ccc([N+](=O)[O-])cc2s1)(C(F)(F)F)C(F)(F)F)c1cccnc1 | n | n | 86.8 | n | n | 97.3
COc1cccc(COc2cc3ccccc3nc2C)c1 | n | n | 97 | n | n | 94
O=C(O)c1cc(-c2ccco2)nn1-c1cccc(Cl)c1 | n | n | n | n | n | x
Clc1ccc(-c2nnc(CSc3nnc(-c4cccs4)n3Cc3ccccc3)o2)cc1 | n | n | 92 | n | n | 89
CC1CCCCC1N1CN=C(Nc2nc3ccccc3s2)NC1 (centres undefined) | n | n | 66 | n | n | n | MPTP swell DR=n;MPTP counter DR=n
COc1ccccc1NC(=O)Cn1c(C)cc(=O)c2cccc(OC)c21 | n | n | 70 | n | n | 55
CCCCc1ccc(N/C(N)=N/c2nc(C)cc(C)n2)cc1 | n | n | 87 | n | n | 89
Nn1c(SCC(=O)N2CCOCC2)nnc1-c1cc(-c2ccc(F)cc2)n[nH]1 | x | x | x | x | n | x
Clc1ccccc1N1CCN(C2=Nc3ccccc3Sc3ccccc32)CC1 | x | x | x | x | n | x
COC(=O)C1=C(C)N(Cc2cccc(C(F)(F)F)c2)C(=NCC2CC2)NC1c1cccc(C(F)(F)F)c1 (centres undefined) | x | x | x | x | n | x
CC[C@@H](C(=O)[C@@H](C)[C@@H](O)[C@H](C)CCc1ccc(C)c(O)c1C(=O)O)[C@H]1O[C@](CC)([C@H]2CC[C@](O)(CC)[C@H](C)O2)C[C@@H]1C | n | 89 | 104 | n | n | 84
C=CCn1c(SCc2c(C)noc2C)nc2ccccc2c1=O | n | n | n | n | n | x
O=S(=O)(c1ccccc1)N1N=C(c2cccs2)CC1c1cccc(O)c1 (centres undefined) | n | n | n | n | n | x
CCN(C(=S)Nc1ccc(Oc2ccccc2)cc1)c1ccccc1 | n | n | 91.0 | n | n | 97.5
SMILES | MC4R antagonist | MC4R barr agon | MPTP inh | ATG4B inh | SMARCA2 activ | MPTP counter | others
COc1cc([N+](=O)[O-])cc(/C=N/NC(=O)c2ccc(NC(=O)c3ccc(C)cc3)cc2)c1O | n | n | 111.8 | n | n | n
CC(C=NN=C1C(=O)Nc2ccccc21)=Cc1ccccc1 | x | x | x | x | n | x
CN1CCCCC(NC(=O)c2c(F)cccc2F)C1=O (centres undefined) | x | x | x | x | n | x
COc1ccc(/C=N/NC(=O)c2ccncc2)cc1CN1CCOCC1 | n | n | n | n | n | x
Cc1cc(C)nc(/N=C(\N)Nc2ccc(C(C)C)cc2)n1 | n | n | 53 | n | n | 56
O=C(Nc1ccccc1)Nc1cnccn1 | n | n | n | n | n | x
CCOC(=O)[C@@]12CN(C(=O)OC(C)(C)C)CC=C1N(Cc1ccc(OC)cc1)C(=O)[C@H]2CC(=O)N1CCSCC1 | x | x | x | x | n | x
